The results in this text go back to ChEMBL document CHEMBL1155293 (Eur J Med Chem, 2009).

Calls of active or inactive are those of the source.

Series [1] is described as follows: Lipophilicity, log P of the compound. Type of series: physicochemical. The following applies: octanol/water.
The subject of series [2] is Mus musculus. The series is described as follows: Antinociceptive activity in Swiss mouse by inhibition of acetic acid-induced abdominal constriction at 10 mg/kg, ip after 20 mins. The class given is functional. The following applies: Abdomen, route intraperitoneal. The essentials:
(§1)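 Male Swiss mice (25–30 g) were pretreated i.p. 30 min before i.p. acetic acid (0.6%): 10 mg/kg for screening, or 3, 6 and 10 mg/kg for dose-response. Controls received vehicle (0.9% NaCl and Tween 80, 10 ml/kg i.p.). Abdominal constrictions plus stretching were counted cumulatively over 20 min at 23 ± 2 °C. Inhibition is relative to controls; ID50 by linear regression.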

Series [3] relates to Mus musculus. Nature of the series: Antinociceptive activity in Swiss mouse assessed as reduction in response latency at 10 mg/kg, ip after 30 mins by hot plate method. Type of series: functional, organism-based. More on the design: dose 10 mg/kg. The procedure, abridged: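 Mice received saline, morphine 10 mg/kg s.c., or test compound 10 mg/kg i.p. 30 min before testing on a hot plate at 56 ± 1 °C. Latency to hindpaw licking, paw shaking or jumping was recorded. Mice with baseline latency above 20 s were excluded; cut-off was 30 s. Mean ± SEM of six values.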
(In general: Hot-plate and tail-flick tests time the reaction to a heat stimulus.)

Series [4] deals with Mus musculus. Nature of the series: Antinociceptive activity against glutamate-induced pain in Swiss mouse assessed as reduction in time spent on paw licking and biting at 30 mg/kg, ip. More on the design: scale not given: the % may be the effect or the level left. Type of series: functional. The following applies: route intraperitoneal. The essentials: (§2)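 Dosing was i.p. at 10, 30 or 60 mg/kg, 30 min before intraplantar glutamate (30 µmol/paw) into the right hindpaw. Time spent licking or biting the injected paw was timed from 0 to 15 min. Mean ± SEM of six values; ID50 from linear regression as geometric mean with 95% confidence limits. ANOVA with Newman–Keuls test.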

Series [5] deals with Mus musculus. The series is described as follows: Antinociceptive activity in po dosed Swiss mouse by inhibition of acetic acid-induced abdominal constriction. The class given is functional. The following applies: Abdomen, read-out: ID50 (the source's name). The essentials: (§3)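 Oral dosing of male Swiss mice (25–30 g) at 100, 250 and 500 mg/kg, 30 min before i.p. acetic acid (0.6%). Vehicle was Tween 80 in 0.9% NaCl. Abdominal constrictions with stretching were counted cumulatively for 20 min at 23 ± 2 °C. Inhibition is relative to vehicle controls; mean ± SEM of six values.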

In series [6] the test system is Mus musculus. The series is described as follows: Antinociceptive activity against glutamate-induced pain in ip dosed Swiss mouse assessed as reduction in time spent on paw licking and biting. The class given is functional. The essentials:
as §2

Series [7] has as its system Mus musculus. Nature of the series: Antinociceptive activity against formalin-induced pain in Swiss mouse assessed as reduction of time spent in paw licking and biting at 10 mg/kg, ip after 0 to 5 mins. Type of series: functional. The following applies: route intraperitoneal. Set-up: scale not given: the % may be the effect or the level left. The essentials: (§4)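 Swiss mice, 6–8 per group, housed at 22 ± 2 °C on a 12 h light/dark cycle. Compound given i.p. at 6, 10 or 30 mg/kg in Tween 80/0.9% NaCl vehicle (Tween ≤5%) before intraplantar formalin. Licking was scored for the first phase (0–5 min) and second phase (15–30 min). Mean ± SEM of six values; ID50 by linear regression with 95% confidence limits.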

Series [8] relates to Mus musculus. The series is described as follows: Antinociceptive activity in ip dosed Swiss mouse by inhibition of acetic acid-induced abdominal constriction after 20 mins. The class given is functional. The following applies: Abdomen, read-out: ID50 (the source's name). The procedure, abridged: as §1
Series [9] deals with Mus musculus. Nature of the series: Antinociceptive activity against capsaicin-induced neurogenic pain in Swiss mouse by reduction of paw licking response at 30 mg/kg, ip. Type of series: functional. More on the design: scale not given: the % may be the effect or the level left. The following applies: route intraperitoneal. The procedure, abridged:
(§5)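 Capsaicin dissolved in absolute ethanol (final ≤5%), injected intraplantarly. Test compound given i.p. at 10, 30 and 60 mg/kg, 30 min before capsaicin, in Tween 80 plus 0.9% NaCl. Time spent licking the injected paw was timed over 5 min. Data are mean ± SEM; ID50 from linear regression as geometric mean with 95% confidence limits. ANOVA with Newman–Keuls test.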

The test system of series [10] is Mus musculus. The series is described as follows: Antinociceptive activity in ip dosed Swiss mouse by inhibition of formalin induced pain after 15 to 30 mins. The class given is functional. The note with it: read-out: ID50 (the source's name). The essentials:
as §4

The test system of series [11] is Mus musculus. Nature of the series: Antinociceptive activity in ip dosed Swiss mouse by inhibition of formalin induced pain after 0 to 5 mins. The following applies: read-out: ID50 (the source's name). Type of series: functional. The procedure, abridged: as §4
For series [12], the system named is Mus musculus. The series is described as follows: Antinociceptive activity against formalin-induced pain in Swiss mouse assessed as reduction of time spent in paw licking and biting at 10 mg/kg, ip after 15 to 30 mins. More on the design: scale not given: the % may be the effect or the level left. The class given is functional. The following applies: route intraperitoneal. The essentials: as §4

In series [13] the test system is Mus musculus. The series is described as follows: Antinociceptive activity in Swiss mouse by inhibition of acetic acid-induced abdominal constriction at 100 mg/kg, po after 20 mins. Type of series: functional, Abdomen. More on the design: scale not given: the % may be the effect or the level left. The procedure, abridged:
as §3

In series [14] the test system is Mus musculus. The series is described as follows: Antinociceptive activity against formalin-induced pain in ip dosed Swiss mouse assessed as reduction of time spent in paw licking. The class given is functional. The following applies: for ED50: read-out: ID50 (the source's name). The procedure, abridged: as §4
Series [15] relates to Mus musculus. The series is described as follows: Antinociceptive activity against capsaicin-induced neurogenic pain in ip dosed Swiss mouse by reduction of paw licking response. The class given is functional. The procedure, abridged:
as §5

Series [16] concerns Mus musculus. Nature of the series: Antinociceptive activity against glutamate-induced pain in Swiss mouse assessed as reduction in time spent on paw licking and biting at 10 mg/kg, ip. The class given is functional. Set-up: scale not given: the % may be the effect or the level left. The note with it: route intraperitoneal. The essentials:
as §2

For series [17], the system named is Mus musculus. The series is described as follows: Antinociceptive activity against glutamate-induced pain in Swiss mouse assessed as reduction in time spent on paw licking and biting at 60 mg/kg, ip. Type of series: functional. More on the design: scale not given: the % may be the effect or the level left. The following applies: route intraperitoneal. The essentials: as §2

Series [18] has as its system Mus musculus. The series is described as follows: Antinociceptive activity against formalin-induced pain in Swiss mouse assessed as reduction of time spent in paw licking and biting at 30 mg/kg, ip after 0 to 5 mins. Type of series: functional. Set-up: scale not given: the % may be the effect or the level left. The following applies: route intraperitoneal. The procedure, abridged: as §4

In series [19] the test system is Mus musculus. The series is described as follows: Antinociceptive activity against capsaicin-induced neurogenic pain in Swiss mouse by reduction of paw licking response at 60 mg/kg, ip. Type of series: functional. More on the design: scale not given: the % may be the effect or the level left. The note with it: route intraperitoneal. The essentials:
as §5

For series [20], the system named is Mus musculus. Nature of the series: Antinociceptive activity in Swiss mouse by inhibition of acetic acid-induced abdominal constriction at 500 mg/kg, po after 20 mins. The class given is functional, Abdomen. More on the design: scale not given: the % may be the effect or the level left. The essentials:
as §3

In series [21] the test system is Mus musculus. Nature of the series: Antinociceptive activity against formalin-induced pain in Swiss mouse assessed as reduction of time spent in paw licking and biting at 30 mg/kg, ip after 15 to 30 mins. The following applies: route intraperitoneal. Type of series: functional. Set-up: scale not given: the % may be the effect or the level left. The essentials:
as §4

Series [22] relates to Mus musculus. Nature of the series: Antinociceptive activity in Swiss mouse by inhibition of acetic acid-induced abdominal constriction at 250 mg/kg, po after 20 mins. Type of series: functional, Abdomen. More on the design: scale not given: the % may be the effect or the level left. The procedure, abridged: as §3
Setting [23] is: read-out: ID50 (the source's name).

What is called logP is the decadic logarithm of the partition coefficient of the neutral form, usually between octanol and water. As usually defined, the inhibition in vivo is the percentage by which the read-out fell short of the control.

Regarding `O=C(/C=C/c1ccc(O)c(O)c1)OCCc1ccccc1` [CAFFEIC ACID PHENETHYL ESTER], the logP in series [1] was found to be 3.36. In addition, in the series with Mus musculus [2], testing at 10 mg/kg gave an inhibition in vivo of 27.5%.
For `CCCCCCCCOC(=O)/C=C/c1ccc(O)c(O)c1`, in that order: 5.02 and 46.2%.
As to `CCCCCCCCCCCCOC(=O)/C=C/c1ccc(O)c(O)c1`, in the series with Mus musculus [3], the outcome was inactive. Also, the Activity is 46.3% in the series with Mus musculus [4]; “Dose-dependent effect” in the series on Mus musculus [6]; 20.7% in the series on Mus musculus [7]; 36.9% in the series on Mus musculus [9]; 34.4% in the series with Mus musculus [12]; 22.2% in the series with Mus musculus [13]. Also, the Activity result in the series with Mus musculus [14] is “Dose-dependent effect”; in the series with Mus musculus [15], “Dose-dependent effect”; in the series with Mus musculus [16] it was 25.6%; in the series with Mus musculus [17] it was 65.2%; with Mus musculus [18] it was 56.2%; in the series on Mus musculus [19], 58.6%. For the same molecule, the Activity in the series on Mus musculus [20] is recorded as 45.7%; with Mus musculus [21], 56.8%; in the series with Mus musculus [22], 32.4%. The ED50 with Mus musculus [5] is no less than 500 mg/kg; in the series with Mus musculus [6] (setting [23]), 38.4 mg/kg; in the series with Mus musculus [8], 5.25 mg/kg; in the series on Mus musculus [10] it was 23.8 mg/kg; in the series on Mus musculus [11], 26.2 mg/kg; in the series on Mus musculus [15] (setting [23]) it was 46.6 mg/kg. Besides, the logP in series [1] was found to be 7.04. In the series on Mus musculus [2], this molecule came in with an inhibition in vivo at 10 mg/kg of 78.8%.
In series [1], `O=C(/C=C/c1ccc(O)c(O)c1)OCc1ccccc1` [BENZYL CAFFEATE] had a logP of 3.15. Besides, the inhibition in vivo at 10 mg/kg in the series on Mus musculus [2] came to 8.8%.
For `CCOC(=O)/C=C/c1ccc(O)c(O)c1` [ETHYL CAFFEATE] the same measures were 1.93 and 58.1%.
`CC(C)CCOC(=O)/C=C/c1ccc(O)c(O)c1` registered a log partition coefficient (logP) in series [1] of 3.21. For the same molecule, 10 mg/kg produced 75.8% inhibition in vivo in the series on Mus musculus [2].
For `CC(C)COC(=O)/C=C/c1ccc(O)c(O)c1`, in that order: 2.68 and 52%.
`COC(=O)/C=C/c1ccc(O)c(O)c1` [METHYLCAFFEATE] gave a logP in [1] of 1.56. In the series with Mus musculus [2], this molecule yielded an inhibition in vivo at 10 mg/kg of 54.5%.
For `CC(=O)Oc1ccccc1C(=O)O` [ASPIRIN], the ED50 in the series on Mus musculus [8] came to 125 µmol/kg; in the series on Mus musculus [14] it was 123 µmol/kg. The molecule further registered a logP in series [1] of 0.68. Also, the inhibition in vivo at 10 mg/kg in the series with Mus musculus [2] was 35%.
As to `CCCCOC(=O)/C=C/c1ccc(O)c(O)c1` [BUTYL CAFFEATE], in [1], the logP is 2.99. The molecule also showed an inhibition in vivo at 10 mg/kg in the series on Mus musculus [2] of 45%.
Take `CC(=O)Nc1ccc(O)cc1` [ACETAMINOPHEN]: the results for the ED50 in the series on Mus musculus [8] and with Mus musculus [14] were 133 µmol/kg and 120 µmol/kg, respectively. For the same molecule, in [1], the logP was determined as 1.43. In the series with Mus musculus [2], this molecule gave an inhibition in vivo at 10 mg/kg of 38%.
Consider `O=C(O)/C=C/c1ccc(O)c(O)c1` [CAFFEIC ACID], for which the inhibition in vivo at 10 mg/kg in the series with Mus musculus [2] was 34.6%.
`CC(C)OC(=O)/C=C/c1ccc(O)c(O)c1` had a logP in series [1] of 2.3. Also, in the series with Mus musculus [2], the inhibition in vivo at 10 mg/kg turned out to be 31%.
